Screens (PubChem)
The list is not random: actives were taken first. Their share in the collection is about 9.2%.
bCat KO growth = beta-catenin-lacking colon tumor cell growth suppression. HCT116 beta-catenin knockout viability, CellTiter-Glo, 60 h; stronger effect = lower value. viability, % at 10 µM. hit rate 1.5% among 140,000;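 active means viability at or under a set limit, the compound median less 4 SD, cut at about 6% in these data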;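 further: 0% = Hyamine 1622 control at 20 µM and 100% = untreated cell control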
Dynein cargo inh = blocks dynein driven cargo transport along microtubules; 3617.4 mouse cells, GR-EGFP nuclear translocation imaging; test concentration mostly 20 µM; stimulated with dexamethasone, 1 µM; stronger effect = lower value; z-score, hits read low; hit rate 0.47% among 220,000;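 active means plate z-score of nuclear minus cytoplasmic receptor signal below a set negative limit, without overly bright fluorescence or cell loss, cut at about -3.5 in these data, passing the limit was not always enough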;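 further: z-score of nuclear minus cytoplasmic ring GR-EGFP intensity difference per well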
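Buffer or medium – tet-free medium with charcoal-stripped serum · Signal – automated 10x imaging of fixed Hoechst-stained cells · Also added – dexamethasone agonist, 1.0 µM final, for 30 min · Incubation – induction 48 h, compound 1 h, agonist 30 min · Read-out – GR-EGFP nuclear translocation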
PTEN del growth = growth suppressors of cells with PTEN tumor suppressor deletion. HCT116 PTEN-null viability, CellTiter-Glo, 60 h; stronger effect = lower value. viability, % at 10 µM. hit rate 1.2% among 140,000;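 active means viability at or below a set limit, 4 SD under the median of all tested compounds, cut at about 3.7% in these data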;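 further: PTEN knockout HCT116 line with beta catenin targeted HCT116 as companion control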
Lmaj promast = reduces viability of Leishmania major promastigotes; resazurin fluorescence viability; inhibition, % at 10 µM; hit rate 9% among 200,000; in the data active means inhibition above about 50%;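 further: promastigotes grown with compound for 44 hours at 28 °C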
Autophagy mod = autophagy modulation, high-content screen; MEF GFP-LC3 puncta imaging; test concentration mostly 10 µM; calls only at 10 µM (by protocol); hit rate 0.98% among 190,000;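 active means percentage of spot-positive cells more than 3 SD above its plate mean, without a fluorescence outlier flag or 80% toxicity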;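 further: spot-positive cell cutoff set from DMSO-treated cells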
* hit, by the source's call; i = inactive; · = no result given; + = active, no number.

SMILES	bCat KO growth	Dynein cargo inh	PTEN del growth	Lmaj promast	Autophagy mod
COc1ccccc1C(=O)OCc1ccc2sc(C)nc2c1	·	0.299	·	4.0	i
COc1ccc(C(=O)Nc2nc3ccccc3[nH]2)cc1S(=O)(=O)N1CCCC1	95.9	1.99	95.6	59.4*	i
N#C/C(=C\c1ccccc1)C(=O)OCC(=O)N1CCCC1	·	-0.41	·	-7.4	i
CCOC(=O)C1CCCN(C(=O)c2ccc(C)cc2O)C1 (centres undefined)	79.8	-1.21	85.0	-1.9	i
CCN(CC)CCNc1c2c(c(C#N)c3nc4ccccc4n13)CCCC2	7.7	-0.441	3.6*	95.5*	i
Cc1cc(N2CCN(c3ccccc3)CC2)nc(-c2ccccc2O)n1	72.4	0.18	55.7	3.1	i
Cc1cc2ccccc2c(=O)n1CC(=O)NCC(=O)N(C)C1CCCCC1	79.6	-0.0727	87.4	-1.0	i
CCCOc1ccc(CNCCCOCC)cc1OC	·	-0.0759	·	69.8*	i
Cc1ccccc1OCC(O)Cn1c(=N)n(Cc2ccccc2)c2ccccc21 (centres undefined)	·	0.533	·	·	·
Cc1ccc(-c2[nH]ncc2/C=N/n2c(COc3ccccc3)nc3ccccc3c2=O)cc1	1.6*	0.981	1.9*	41.3	+
COC(=O)c1sc2nc(-c3ccccc3)nc(N3CCN(C)CC3)c2c1C	58.1	-0.0805	57.9	54.9*	i
CCCC(=O)Nc1sc2c(c1C#N)CCCCC2	0.9*	-0.747	1.0*	-2.6	i
Cc1cccc(C)c1NC(=O)COC(=O)c1c2c(nc3ccccc13)/C(=C\c1ccc3c(c1)OCO3)CCC2	73.2	-0.113	64.0	83.0*	+
CCc1sc(NC(=O)CN2CCOCC2)nc1-c1ccccc1	86.9	-0.527	100.7	37.5	i
OCC1(Cc2ccccc2C(F)(F)F)CCN(Cc2ccc3c(c2)CCO3)CC1	·	-0.78	·	90.5*	i
O=C(c1cc(Cl)ccc1[N+](=O)[O-])n1cnc2ccccc21	100.5	-0.919	95.4	55.4*	i
C#CCn1c(=NC(=O)c2ccc(S(=O)(=O)N3CCc4ccccc4C3)cc2)sc2cc(S(N)(=O)=O)ccc21	1.4*	-0.329	1.5*	-3.9	+
CCOC(=O)C1CCN(C(=O)COc2ccc(S(=O)(=O)NC(C)(C)C)cc2)CC1	80.6	-0.825	95.6	1.7	i
O=S(=O)(c1ccc(Cl)cc1)N1CCC(N2CCOCC2)CC1	80.0	-0.252	81.8	91.0*	i
COC1CCN(C(=O)c2ccc(OC3CCN(Cc4ccccn4)CC3)cc2)CC1	·	-0.777	·	-3.3	i
CN(Cc1ccc(-n2cccn2)cc1)Cc1nc(-c2cnccn2)no1	·	-0.192	·	-0.9	i
CCOC(=O)C1CCN(Cc2ccc(F)cc2)CC1	93.9	0.846	92.6	89.0*	i
CC(C)C1Cc2nc(Cl)c(C#N)cc2CO1 (centres undefined)	·	0.379	·	·	·
S=C(Nc1ccc(N2CCOCC2)cc1)Nc1ccc2snnc2c1	·	-1.15	·	25.0	i
COc1ccccc1CN1CCNC(=O)C1CC(=O)NCCc1cnccn1 (centres undefined)	·	-0.435	·	-7.2	i
SMILES	bCat KO growth	Dynein cargo inh	PTEN del growth	Lmaj promast	Autophagy mod
CCOC(=O)CC(NCc1ccc(OC)c(OCC)c1)c1ccc(C)cc1 (centres undefined)	·	-0.636	·	2.4	i
Cc1ccc(NC(=O)c2ccccc2)s1	89.3	-0.0252	98.1	69.3*	i
Cn1c(N)c(C(=O)COC(=O)CCCc2nc3ccccc3s2)c(=O)n(C)c1=O	·	0.941	·	-6.8	+
O=C(CN1CCCCCC1)Nc1ccc(S(=O)(=O)N2CCOCC2)cc1	·	-0.548	·	55.3*	i
Cc1nn(-c2ccccc2)c(Cl)c1/C=C1\C(=O)N(C)C(=S)N1C	·	1.99	·	-1.5	i
Cc1cc(C)nc(-n2nc(C)cc2NC(=O)CN2CCCC(C)C2)n1 (centres undefined)	87.4	2.35	96.1	15.4	i
COC(=O)c1cnn(-c2ccc(C)c(C)c2)c1-n1cccc1	57.3	3.62	58.7	64.9*	i
O=C(Nc1ccc(Cl)c([N+](=O)[O-])c1)c1ccncc1	82.3	-0.378	90.6	18.9	i
O=C(CSc1nnc(COc2ccccc2)n1Cc1ccco1)c1ccc(F)cc1	88.3	-0.481	84.1	6.1	+
Cc1c(C(=O)O)cccc1-n1c(C)cc(/C=N/Nc2ccc([N+](=O)[O-])cn2)c1C	·	-0.761	·	·	·
COc1ccccc1OCC(O)Cn1c(=N)n(Cc2ccccc2)c2ccccc21 (centres undefined)	5.2*	0.179	8.2	100.5*	+
Clc1ccccc1/C=C/C=N/Nc1nc(N2CCOCC2)nc(N2CCOCC2)n1	·	-0.492	·	12.6	i
O=C1N=c2ccccc2=C1c1sc(Nc2ccc(O)cc2)nc1O	·	-1.08	·	11.5	i
C[n+]1cccc(/C=N/NC(=O)CC23CC4CC(CC(C4)C2)C3)c1	·	-0.731	·	·	·
CCn1nc(C(=O)OC(C(=O)c2c[nH]c3ccccc23)c2ccccc2)c2ccccc2c1=O (centres undefined)	89.2	2.05	85.5	100.4*	i
CC(=O)Nc1cccc(C(=O)/C=C/c2ccc(Br)cc2)c1	1.5*	-2.69	1.3*	100.3*	i
O=C(O)c1nc(-c2ccccc2)n(-c2ccccc2)n1	95.5	0.887	101.9	-5.3	i
O=S(=O)(c1ccc(NC(=S)NCCC(c2ccccc2)c2ccccc2)cc1)N1CCOCC1	23.2	2.29	25.4	59.9*	i
Cc1cccc2sc(NC(=O)C3c4ccccc4Oc4ccccc43)nc12	60.8	-0.439	44.6	80.6*	i
Cc1ccc2[nH]c(=O)c(CN(CC3CCCO3)C(=S)Nc3ccccc3)cc2c1 (centres undefined)	42.2	-0.721	34.7	54.3*	i
CCCCCCCn1c2c(c(=N)c3c1CCC3)CCCC2	·	2.81	·	100.4*	+
CCCn1c(NCc2cc(C)ccc2O)nc2ccccc21	73.4	1.11	61.7	77.0*	i
CCSc1nc(C2CC2)cc(-c2cccs2)c1C#N	62.4	0.363	61.1	-2.4	i
CC(C)=CCCC(C)CN1CCC(O)CC1 (centres undefined)	94.1	0.15	91.4	13.0	i
O=C(O)c1ccccc1-c1nc(-c2ccccc2)c(-c2ccccc2)[nH]1	·	-0.741	·	-13.0	i
C=C(C)COc1ccc(-c2n[nH]c(C)c2-c2ccc(OC)cc2)c(O)c1	1.3*	-1.25	1.4*	47.5	i
CC(C)CCNC(=O)Cn1c(=O)oc2cc(S(=O)(=O)N3CCc4ccccc43)ccc21	70.7	0.206	75.7	98.8*	i
